bCat KO growth = beta-catenin-lacking colon tumor cell growth suppression. AID 818. 140,000 compounds, 1.5% hits. viability, % at 10 µM. HCT116 beta-catenin knockout viability, CellTiter-Glo, 60 h; hits give low values;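 active means viability at or under a set limit, the compound median less 4 SD, cut at about 6% in these data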
H69AR inhibit = growth inhibitors of human H69AR lung tumor cells; H69AR lung tumor viability, ATP luminescence, 72 h; hits give low values; viability, % at 10 µM; 85,000 compounds, 6% hits;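 active means viability at or below 40%; inactive means viability above 40%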;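 further: multidrug resistant small cell line overexpressing MRP-1 efflux transporter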
Lung fibro prol = blocks proliferation of human lung fibroblasts | LL 47 human lung fibroblast viability, ATP luminescence; hits give low values | viability, % at 10 µM | 85,000 compounds, 1.1% hits | AID 719;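 active means viability at or below 50% in the single dose screen; inactive means viability above 50%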;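 further: compound exposure lasted 72 h before the ATP readout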
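Test system: LL 47 human lung fibroblasts / Quantity: 1,150 cells in each well / Medium: IMEM growth medium with 15% fetal bovine serum / Incubation: 72 h compound exposure at 37 °C after overnight plating / Detection: CellTiter-Glo luminescence measuring cellular ATP / Read-out: % viability versus median cells-only luminescence / Benchmarks: cell-only wells, no compound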
HCT116 PTEN-null = suppresses growth of cells with PTEN deletion; AID 827; viability, % at 10 µM; 140,000 compounds, 1.2% hits; HCT116 PTEN-null viability, CellTiter-Glo, 60 h; hits give low values;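 active means viability at or below a set limit, 4 SD under the median of all tested compounds, cut at about 3.7% in these data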;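 further: PTEN knockout HCT116 line with beta catenin targeted HCT116 as companion control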
HUVEC inhibit = blocks proliferation of human endothelial cells. AID 648. HUVEC proliferation, CellTiter-Glo luminescence, 72 h; hits give low values. viability, % at 10 µM (by protocol). 86,000 compounds, 1.1% hits;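 active means viability at or below 30%; inactive means viability above 30%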
A number is an active result; – = inactive; · = no result shown. The full list was thinned out, with hits kept by preference.

SMILES	bCat KO growth	H69AR inhibit	Lung fibro prol	HCT116 PTEN-null	HUVEC inhibit
OCCN1CCN(Cc2cc(Br)cc(Br)c2O)CC1	–	–	–	–	–
N#C/C(=C/c1ccc(N2CCCC2)c([N+](=O)[O-])c1)c1nc2ccccc2[nH]1	–	·	·	–	·
O=S(=O)(c1ccc(-c2nnc(SCc3nnc(-c4ccccc4)o3)o2)cc1)N1CCCC1	–	·	·	–	·
Cc1ccc(NC(=O)CSc2nc3ccccc3c(=O)n2CCCN2CCCCC2)cc1C	1.9	2.2	3.0	2.1	13
CNc1ncc(Cc2ccccc2)s1	–	·	·	–	·
COC(=O)c1cnn(-c2nc(OC)cc(OC)n2)c1C	–	·	·	–	·
Cc1ccc(-n2nnnc2-c2nc3ccccc3s2)cc1	–	·	·	–	·
CCOC(=O)c1ccccc1OCc1cc(/C=N/n2cncn2)ccc1OC	–	34	–	–	–
COc1ccc(CCNC(=O)c2ccc3nc(-c4ccco4)c(-c4ccco4)nc3c2)cc1OC	–	18	–	–	–
Cc1cc(NS(=O)(=O)c2ccccc2)c(C)c(Cl)c1O	2.3	–	–	2.2	–
Cc1ccc(N)c2c1OCCC2=O	–	·	·	–	·
O=C(CSc1ccccc1)Nc1ccc(N2CCOCC2)cc1	–	6.8	–	–	–
CC1CCN(c2nc(-c3ccco3)c3c(c2C#N)CC(C)(C)OC3)CC1	–	–	–	–	–
O=C(CSc1cn(Cc2ccccc2)c2ccccc12)N1CCOCC1	–	–	–	–	–
CC(=O)Nc1sc2c(c1C(N)=O)CCC2	–	–	–	–	–
CN(c1ccccc1)S(=O)(=O)c1cccc(NC(=O)CSc2nncs2)c1	–	·	·	–	·
Cc1ccc(O)c(-c2cc(-c3ccccc3C)[nH]n2)c1	–	0.5	–	–	–
Cc1nnc(-c2ccccc2)c(=O)n1/N=C/c1c(O)ccc2ccccc12	4.5	·	·	–	·
COC(=O)c1oc2ccc(Br)cc2c1NC(=O)c1ccccc1	–	30	–	–	–
Cc1ccc(-c2nc3cccnc3s2)cc1NS(=O)(=O)c1ccc2c(c1)OCCO2	–	21	–	–	–
Cc1cccc(-n2ncc3c(NCc4ccco4)ncnc32)c1	–	26	–	–	–
Cc1ccc(NC(=O)NNC(=O)Cn2nc(-c3ccccc3)c(-c3ccccc3)c(C#N)c2=O)cc1	–	·	·	·	·
COc1ccc(C2=Nn3c(nnc3-c3cccnc3)SC2)cc1OC	·	–	44.8	·	–
CCC(C)N(NC(C)=O)c1nc(Cl)nc(NC(C)(C)C)n1 (stereo unspecified)	–	–	–	–	–
COc1c(Br)cc(Br)cc1/C=N/n1c(C)nnc1C	–	25	–	–	–
SMILES	bCat KO growth	H69AR inhibit	Lung fibro prol	HCT116 PTEN-null	HUVEC inhibit
O=[N+]([O-])c1cc(-c2ncccn2)c([N+](=O)[O-])s1	2.2	·	·	–	·
Cc1ccc(NC2=CC(=O)C(=O)c3ccccc32)cc1	1.2	3.4	7.3	0.6	6.5
COCCn1c(=NC(=O)CSCC(=O)Nc2cc(C)on2)sc2cc(C(=O)OC)ccc21	–	·	·	0.5	·
CCOC(=O)N1CCN(C(=O)CSc2cc(C)nc3c(-c4ccccc4OC)c(C)nn23)CC1	–	38.6	–	–	–
CCN(C(=O)CSc1nnc2c3ccccc3n(CC)c2n1)C1CCS(=O)(=O)C1 (stereo unspecified)	–	·	·	–	·
Cc1sc2c(=O)n3c(nc2c1C(=O)NC1CCCCC1)CCCCC3	–	39	–	–	–
CCc1nn(-c2cc(Cl)ccc2OC)c2c1C(=O)CCC2	–	22	–	–	–
C=CCNC(=O)C(=O)N/N=C/c1ccco1	–	·	·	–	·
COc1ccc(/C=C2\COc3ccccc3C2=O)cc1OC	1.6	·	·	1.1	·
Clc1ccc(N2CCN(c3ncnc4c3oc3ccccc34)CC2)cc1	·	–	–	·	27.4
O=C(N/N=C/c1ccccn1)c1ccc(Br)cc1	3.6	·	·	3.6	·
COC(=O)Cc1c[nH]c2cccc(OCC(O)CN(Cc3ccccc3)C(C)C)c12 (stereo unspecified)	–	–	–	–	–
Cc1nc(Sc2nnnn2C)c2c3c(sc2n1)CCC3	–	23	33	–	–
CC(=O)N1CCc2cc(S(=O)(=O)N3CCOCC3)ccc21	–	–	–	–	–
CCOC(=O)CSc1nc(N)c2c3c(sc2n1)CCCC3	–	–	–	–	–
Cc1noc(C)c1CSc1nc2[nH]ncc2c(=O)n1-c1ccccc1	–	·	·	–	·
COc1ccc(N2C(=O)CC(Sc3ncn[nH]3)C2=O)c(OC)c1 (stereo unspecified)	–	1.6	–	–	–
CCOc1cc(C(=O)N/N=C\c2cn(CC)nc2C)cc(OCC)c1OCC	–	·	·	–	·
Cc1cnc(NC(=O)c2cc3c(C)nn(-c4ccccc4)c3s2)s1	–	26	–	–	–
CN1CCN(C(=O)c2cc3c(n(-c4ccccc4)c2=O)CC(C)(C)CC3=O)CC1	–	–	–	–	–
CCCc1cc2c(=O)n(NC(=O)c3nn(C)cc3[N+](=O)[O-])c(C)nc2s1	–	·	·	–	·
C/C(=N\NC(=O)c1ccc(Cl)c(Cl)c1)c1ccc(Br)s1	6.1	·	·	3.6	·
COc1cc(/C=C2\CCc3ccccc3C2=O)cc(OC)c1OC	2.0	·	·	1.7	·
CCC(=O)Nc1nnc(SCC(=O)N2c3ccccc3CC2C)s1 (stereo unspecified)	–	–	37	–	–
COc1ccc(Cn2c(=O)[nH]c3cc(C(=O)Nc4ccc(N5CCN(C)CC5)cc4)ccc32)cc1	–	·	·	–	·
SMILES	bCat KO growth	H69AR inhibit	Lung fibro prol	HCT116 PTEN-null	HUVEC inhibit
Cc1c(NC(=S)NC(=O)C2CCCCC2)c(=O)n(-c2ccccc2)n1C	–	·	·	–	·
N#CC(=C1N=c2ccccc2=N1)c1c(O)[nH]c2ccccc12	–	·	·	–	·
COc1cccc(C2=NOC(C(=O)NC(C)C)C2)c1 (stereo unspecified)	–	–	–	–	–
CC1CCN(C(=O)CCCOc2ccc(Cl)cc2)CC1	–	–	–	–	–
Cc1cc(Br)ccc1NC(=O)CN1C(=O)C2C3CC(c4ccccc4)C(C3)C2C1=O (stereo unspecified)	–	·	·	–	·
CC(C)C(=O)c1cn(CC(=O)N2CCCc3ccccc32)c2ccccc12	–	36	–	–	–
Cc1ccc2c(c1)C=CC(C)(C)S2(=O)=O	–	·	·	–	·
CN(C)c1ccc(C(=O)c2ccc(O)cc2O)cc1	–	–	–	–	–
O=C(Nc1nc2ccccc2n1CCOc1ccc(Cl)cc1)c1ccco1	5.4	–	–	–	–
Cn1c(NC(=S)Nc2ccccc2)nc2ccccc21	–	·	·	–	·
CCOC(=O)c1[nH]c2c(c1C)C(=O)CC(c1ccc(OC)c(OC)c1)C2 (stereo unspecified)	–	–	–	–	–
Cc1ccc(/C=C2\SC(N3CCN(C(c4ccccc4)c4ccccc4)CC3)=NC2=O)o1	–	·	·	–	·
